Measured values reported in ChEMBL document CHEMBL1145922, “1,2-benzisoxazole phosphorodiamidates as novel anticancer prodrugs requiring bioreductive activation” (J Med Chem, 2003).

How the values were obtained:
Rattus norvegicus [1] = species: Rattus norvegicus; experiment: Alkylating Activity after incubation for 30 minutes in rat liver in Hypoxic condition in absence of NADPH; format: functional, organism-based
Summary of the method: (§1)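 Phenobarbital-induced rat liver S-9 fraction (17.9 or 18.2 mg/mL protein), substrate 2.5 mM final (added in methanol/water 50:50), NADPH 5 mM or no cofactor, 30 min at 37 °C. Hypoxic samples purged with nitrogen 15–20 min in sealed vials. Stopped with ice-cold methanol, proteins removed; alkylating activity by NBP assay, absorbance at 542 nm, mean of two experiments.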

Rattus norvegicus [2] = species: Rattus norvegicus; experiment: Alkylating Activity after incubation for 30 minutes in rat liver in oxic condition in absence of NADPH; format: functional, organism-based; summary of the method: as §1
V79 = experiment: In vitro cytotoxicity against Chinese hamster lung (V-79 cells) fibroblast determined using sulforhodamine B (SRB) assay; format: functional, cell-based; details: Cricetulus griseus
Summary of the method: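 V-79 Chinese hamster lung fibroblasts, about 15×10^3 cells/well, preincubated 24 h, then drug at eight concentrations for 48 h, aerobic. Fixed with cold TCA, stained with 0.4% SRB, dye solubilized in 10 mM Tris, read at 564 nm. % growth versus untreated control; first-order decay fit gives IC50. Triplicates, three experiments, mean ± SD.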

Rattus norvegicus [3] = species: Rattus norvegicus; experiment: Alkylating Activity after incubation for 30 minutes in rat liver in Hypoxic condition in presence of NADPH; format: functional, organism-based; summary of the method: as §1
Rattus norvegicus [4] = species: Rattus norvegicus; experiment: Metabolic stability after incubation for 30 minutes in rat liver in hypoxic condition in absence of NADPH; format: functional
Summary of the method: (§2)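 Phenobarbital-induced rat liver S-9 fraction, substrate 2.5 mM final, with 5 mM NADPH or no cofactor, 30 min at 37 °C, oxic or nitrogen-purged (hypoxic). Quenched with ice-cold methanol and centrifuged; supernatant analysed by TLC densitometry (ethyl acetate/ethanol eluent) for unchanged parent, reported as % remaining, mean ± SD of three experiments.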

Rattus norvegicus [5] = species: Rattus norvegicus; experiment: Metabolic stability after incubation for 30 minutes in rat liver in hypoxic condition in presence of NADPH; format: functional; summary of the method: as §2
Rattus norvegicus [6] = species: Rattus norvegicus; experiment: Metabolic stability after incubation for 30 minutes in rat liver in oxic condition in absence of NADPH; format: functional; summary of the method: as §2
Rattus norvegicus [7] = species: Rattus norvegicus; experiment: Alkylating Activity after incubation for 30 minutes in rat liver in oxic condition in presence of NADPH; format: functional, organism-based; summary of the method: as §1
Rattus norvegicus [8] = species: Rattus norvegicus; experiment: Metabolic stability after incubation for 30 minutes in rat liver in oxic condition in presence of NADPH; format: functional; summary of the method: as §2

Row | Structure (SMILES) | Absorbance (Rattus norvegicus [1]) | Absorbance (Rattus norvegicus [2]) | IC50 (V79) [µM] | Absorbance (Rattus norvegicus [3]) | Compound remaining (Rattus norvegicus [4]) [%] | Compound remaining (Rattus norvegicus [5]) [%] | Compound remaining (Rattus norvegicus [6]) [%] | Absorbance (Rattus norvegicus [7]) | Compound remaining (Rattus norvegicus [8]) [%]
1 | NP(=O)(OCCc1noc2ccccc12)N(CCCl)CCCl (stereo unspecified) | 0.38 | 0.26 | 411 | 2.02 | 98 | 34 | 97 | 1.97 | 33
2 | NP(=O)(OCCc1noc2ccc([N+](=O)[O-])cc12)N(CCCl)CCCl (stereo unspecified) | 0.85 |  | 311 | 2.23 | 76 | 1 | 79 |  | 1
3 | CCc1noc2ccccc12 |  |  | > 2000 |  |  |  |  |  | 
4 | COc1ccc2c(CCOP(N)(=O)N(CCCl)CCCl)noc2c1 (stereo unspecified) | 0.42 | 0.32 | 241 | 2.35 | 79 | 45 | 78 | 2.31 | 46
